According to ChEMBL document CHEMBL1144684, “Evaluation of a series of naphthamides as potent, orally active vascular endothelial growth factor receptor-2 tyrosine kinase inhibitors” (J Med Chem, 2008):
Calls of active or inactive are those of the source. The calls are words filed in the database; no cut-off is given here.

Columns and labels:
HUVEC [1] = assay: Selectivity of IC50 for VEGF-induced proliferation over IC50 for bFGF-induced proliferation of HUVEC; type: functional, Homo sapiens
How it was run: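 HUVECs were seeded at 3000 cells/well in DMEM/10% FBS with pen/strep and cultured for 22 h. They were preincubated 2 h with serially diluted compound, then stimulated with 50 ng/mL VEGF or 20 ng/mL bFGF for 72 h at 37 °C, 5% CO2. Cells were washed, frozen at -70 °C and stained with CyQuant. IC50s came from a four-parameter logistic fit, averaged over ≥2 experiments; the VEGF IC50 was compared against the bFGF IC50.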

[2] = Intrinsic clearance in rat liver microsomes at 1 uM; type: ADME, Microsome; details: read-out: Stability
How it was run: (§1)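 Human or rat liver microsomes (0.25 mg protein/mL) with 1 mM NADPH, 2 mM MgCl2 in 50 mM potassium phosphate pH 7.4 at 37 °C; compound 1 µM final. Sampled 0–40 min into acetonitrile, LC-MS/MS; ln % remaining vs time slope gives T1/2; CLint = (0.693/T1/2)/0.25 mg/mL.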

[3] = Intrinsic clearance in human liver microsomes at 1 uM; type: ADME, Microsome; details: read-out: Stability; how it was run: as §1
[4] = Clearance in Sprague-Dawley rat at 1 mg/kg, iv; type: ADME, organism-based; parameters: dose 1 mg/kg, route intravenous; details: in vivo
How it was run: (§2)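 Male Sprague–Dawley rats dosed iv via femoral vein as DMSO solution (1 or 0.5 mg/kg) or po by gavage as OraPlus suspension (pH 2.0–2.2 with methanesulfonic acid; 10 or 2 mg/kg). Serial jugular blood over 12–24 h; plasma acetonitrile precipitation, LC-MS/MS (MRM) with internal standard; noncompartmental parameters.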

Liver microsomes [5] = assay: Metabolic stability assessed as covalent binding in absence of NADPH in rat liver microsomes at 10 uM after 1 hr; type: ADME, Microsome
How it was run: (§3)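 14C-labelled compound at 10 µM with human or rat liver microsomes (1 mg/mL) in 0.1 M potassium phosphate pH 7.4, with or without 1 mM NADPH and 1 mM glutathione, 60 min; quenched with ice-cold acetonitrile. Pellet washed with 80% methanol and ethanol/ether, solubilized, protein by BCA, radioactivity by scintillation counting.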

Liver microsomes [6] = assay: Metabolic stability assessed as covalent binding in presence of NADPH and GSH in rat liver microsomes at 10 uM after 1 hr; type: ADME, Microsome; how it was run: as §3
[7] = Volume of distribution at steady state in Sprague-Dawley rat at 1 mg/kg, iv; type: ADME, organism-based; parameters: dose 1 mg/kg, route intravenous; details: in vivo, read-out: Vdss
How it was run: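 Male Sprague–Dawley rats given 1 mg/kg iv via femoral vein as DMSO solution or 10 mg/kg by oral gavage as OraPlus suspension, pH adjusted to 2.0–2.2 with methanesulfonic acid. Serial jugular blood over 12–24 h; plasma protein-precipitated with acetonitrile, quantified by LC-MS/MS (MRM) with internal standard; noncompartmental parameters.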

[8] = Half life in Sprague-Dawley rat at 1 mg/kg, iv; type: ADME, organism-based; parameters: dose 1 mg/kg, route intravenous; details: in vivo; how it was run: as §2
[9] = AUC (0 to infinity) in Sprague-Dawley rat at 2 mg/kg, po; type: ADME, organism-based; parameters: time infinity, dose 2 mg/kg, route oral; details: plasma; how it was run: as §2
[10] = Cmax in Sprague-Dawley rat at 2 mg/kg, po; type: ADME, organism-based; parameters: dose 2 mg/kg, route oral; details: in vivo; how it was run: as §2
[11] = Tmax in Sprague-Dawley rat at 2 mg/kg, po; type: ADME, organism-based; parameters: dose 2 mg/kg, route oral; details: in vivo
How it was run: (§4)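 Male Sprague–Dawley rats dosed iv at 0.5 mg/kg as DMSO solution or po at 2 mg/kg as suspension in 100% OraPlus. Serial jugular blood, plasma LC-MS/MS quantitation, noncompartmental analysis.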

[12] = Oral bioavailability in Sprague-Dawley rat at 2 mg/kg; type: ADME, organism-based; details: in vivo; how it was run: as §4
[13] = Aqueous solubility in 0.01 N Hcl; type: physicochemical
[14] = target: Vascular endothelial growth factor receptor 1 (Homo sapiens, UniProt P17948); assay: Inhibition of human VEGFR1
[15] = target: Vascular endothelial growth factor receptor 3 (Homo sapiens) (UniProt P35916); assay: Inhibition of human VEGFR3
[16] = target: Platelet-derived growth factor receptor alpha (Homo sapiens) (UniProt P16234); assay: Inhibition of PDGFRalpha
[17] = target: Mast/stem cell growth factor receptor Kit (Homo sapiens) (UniProt P10721); assay: Inhibition of c-Kit
Chain of Mast/stem cell growth factor receptor Kit (Homo sapiens) (P10721 whole entry): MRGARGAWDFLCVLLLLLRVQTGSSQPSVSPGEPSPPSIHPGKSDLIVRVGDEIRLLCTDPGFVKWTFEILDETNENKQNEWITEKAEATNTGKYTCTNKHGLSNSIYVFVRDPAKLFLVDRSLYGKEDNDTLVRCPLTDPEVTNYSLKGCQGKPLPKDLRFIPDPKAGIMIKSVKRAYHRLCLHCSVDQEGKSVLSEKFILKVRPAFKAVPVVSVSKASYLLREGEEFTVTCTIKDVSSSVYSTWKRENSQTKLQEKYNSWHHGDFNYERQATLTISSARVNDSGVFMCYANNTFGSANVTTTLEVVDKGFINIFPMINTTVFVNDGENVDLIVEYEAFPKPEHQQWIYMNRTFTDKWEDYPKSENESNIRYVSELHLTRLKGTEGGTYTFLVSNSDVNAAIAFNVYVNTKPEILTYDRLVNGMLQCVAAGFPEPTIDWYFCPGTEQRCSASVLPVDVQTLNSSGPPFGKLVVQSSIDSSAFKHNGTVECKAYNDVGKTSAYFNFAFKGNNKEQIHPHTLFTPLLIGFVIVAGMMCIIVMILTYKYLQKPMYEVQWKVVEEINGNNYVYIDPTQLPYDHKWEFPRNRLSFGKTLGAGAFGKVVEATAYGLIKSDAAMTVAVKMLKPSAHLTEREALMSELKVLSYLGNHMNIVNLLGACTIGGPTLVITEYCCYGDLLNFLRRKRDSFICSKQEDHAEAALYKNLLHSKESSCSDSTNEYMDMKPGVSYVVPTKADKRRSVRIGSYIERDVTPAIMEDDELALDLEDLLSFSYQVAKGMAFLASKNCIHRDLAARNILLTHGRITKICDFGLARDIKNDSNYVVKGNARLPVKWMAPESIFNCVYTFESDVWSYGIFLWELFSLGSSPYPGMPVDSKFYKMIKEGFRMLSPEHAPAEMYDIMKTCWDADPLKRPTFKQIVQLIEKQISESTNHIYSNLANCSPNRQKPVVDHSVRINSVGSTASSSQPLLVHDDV

[18] = target: Macrophage colony-stimulating factor 1 receptor (Homo sapiens) (UniProt P07333); assay: Inhibition of c-fms
[19] = target: Tyrosine-protein kinase Lyn (Homo sapiens, UniProt P07948); assay: Inhibition of Lyn
Chain of Tyrosine-protein kinase Lyn (P07948 whole entry): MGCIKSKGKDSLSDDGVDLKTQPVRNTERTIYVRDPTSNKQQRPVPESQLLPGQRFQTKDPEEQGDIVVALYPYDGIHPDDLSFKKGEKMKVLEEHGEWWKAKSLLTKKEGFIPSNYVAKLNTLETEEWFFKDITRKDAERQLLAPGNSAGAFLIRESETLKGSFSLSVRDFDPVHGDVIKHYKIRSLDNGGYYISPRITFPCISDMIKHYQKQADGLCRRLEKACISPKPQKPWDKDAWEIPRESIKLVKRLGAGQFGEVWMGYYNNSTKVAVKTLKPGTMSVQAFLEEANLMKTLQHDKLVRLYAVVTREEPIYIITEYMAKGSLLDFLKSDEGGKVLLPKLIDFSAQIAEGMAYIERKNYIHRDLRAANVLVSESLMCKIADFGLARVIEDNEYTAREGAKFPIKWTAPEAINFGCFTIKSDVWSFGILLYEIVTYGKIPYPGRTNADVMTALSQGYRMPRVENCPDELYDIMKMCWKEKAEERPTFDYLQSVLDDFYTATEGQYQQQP

Mus musculus = assay: Inhibition of VEGF-induced vascular permeability in HEK293 cells expressing mouse recombinant VEGF implanted in CD1 nu/nu mouse assessed as Matrigel plug at 3 mg/kg, po after 6 hrs; type: functional, organism-based; parameters: dose 3 mg/kg
How it was run: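 HEK293 cells expressing murine VEGF (or vector) suspended in Matrigel, injected sc ventrally into CD-1 nu/nu mice. At 24 h, single oral gavage dose as OraPlus suspension; 6 h later Evans blue quantified in 1 cm2 skin over plug; plasma level taken at 6 h; n = 5/group.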

Rattus norvegicus = assay: Inhibition of VEGF-induced angiogenesis in VEGF-soaked disk implanted in Sprague-Dawley rat cornea assessed as number of blood vessels intersecting the midpoint between disk and limbus after 7 days; type: functional; details: 168 h
[20] = AUC in VEGF-soaked disk implanted in Sprague-Dawley rat; type: ADME, organism-based; details: plasma
[21] = Cmax in VEGF-soaked disk implanted in Sprague-Dawley rat; type: ADME, organism-based; details: in vivo
Liver microsomes [22] = assay: Metabolic stability assessed as covalent binding in presence of NADPH in human liver microsomes at 10 uM after 1 hr; type: ADME, Microsome; how it was run: as §3
Liver microsomes [23] = assay: Metabolic stability assessed as covalent binding in absence of NADPH in human liver microsomes at 10 uM after 1 hr; type: ADME, Microsome; how it was run: as §3
Liver microsomes [24] = assay: Metabolic stability assessed as covalent binding in presence of NADPH and GSH in human liver microsomes at 10 uM after 1 hr; type: ADME, Microsome; how it was run: as §3
Liver microsomes [25] = assay: Metabolic stability assessed as covalent binding in presence of NADPH in rat liver microsomes at 10 uM after 1 hr; type: ADME, Microsome; how it was run: as §3
Angiopoietin-1 receptor = Angiopoietin-1 receptor (Homo sapiens, UniProt Q02763); assay: Inhibition of Tie2
Chain of Angiopoietin-1 receptor (Q02763 whole entry): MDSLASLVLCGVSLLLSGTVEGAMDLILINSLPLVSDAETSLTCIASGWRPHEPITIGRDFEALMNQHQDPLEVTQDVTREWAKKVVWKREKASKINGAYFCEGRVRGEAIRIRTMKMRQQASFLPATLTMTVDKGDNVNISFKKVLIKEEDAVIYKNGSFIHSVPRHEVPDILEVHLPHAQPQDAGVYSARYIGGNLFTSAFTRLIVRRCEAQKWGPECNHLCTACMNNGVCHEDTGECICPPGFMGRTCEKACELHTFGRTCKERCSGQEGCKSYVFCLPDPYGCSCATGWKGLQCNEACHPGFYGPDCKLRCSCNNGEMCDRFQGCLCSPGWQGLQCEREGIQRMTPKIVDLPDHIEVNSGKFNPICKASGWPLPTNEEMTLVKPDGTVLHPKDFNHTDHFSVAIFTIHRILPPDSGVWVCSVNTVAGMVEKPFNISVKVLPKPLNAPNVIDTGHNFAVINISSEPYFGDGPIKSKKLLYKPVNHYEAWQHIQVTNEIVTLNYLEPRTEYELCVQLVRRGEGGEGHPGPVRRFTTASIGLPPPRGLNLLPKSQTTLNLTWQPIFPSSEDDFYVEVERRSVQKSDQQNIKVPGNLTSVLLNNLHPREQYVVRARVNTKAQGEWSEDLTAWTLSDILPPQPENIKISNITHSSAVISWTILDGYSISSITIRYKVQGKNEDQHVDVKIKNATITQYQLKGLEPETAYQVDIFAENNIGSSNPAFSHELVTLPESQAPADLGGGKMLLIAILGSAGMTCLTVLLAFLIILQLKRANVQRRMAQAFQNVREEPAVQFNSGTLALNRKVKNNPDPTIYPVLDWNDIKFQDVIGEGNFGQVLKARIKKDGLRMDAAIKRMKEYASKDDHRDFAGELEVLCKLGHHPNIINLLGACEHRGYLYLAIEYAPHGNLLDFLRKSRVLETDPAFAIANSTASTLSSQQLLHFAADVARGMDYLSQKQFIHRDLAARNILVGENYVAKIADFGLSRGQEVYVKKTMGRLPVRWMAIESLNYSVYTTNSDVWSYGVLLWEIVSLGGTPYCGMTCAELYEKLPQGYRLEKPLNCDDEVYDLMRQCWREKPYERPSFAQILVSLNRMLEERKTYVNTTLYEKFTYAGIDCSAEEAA

[26] = target: Hepatocyte growth factor receptor (Homo sapiens, UniProt P08581); assay: Inhibition of c-Met
Chain of Hepatocyte growth factor receptor (P08581 whole entry): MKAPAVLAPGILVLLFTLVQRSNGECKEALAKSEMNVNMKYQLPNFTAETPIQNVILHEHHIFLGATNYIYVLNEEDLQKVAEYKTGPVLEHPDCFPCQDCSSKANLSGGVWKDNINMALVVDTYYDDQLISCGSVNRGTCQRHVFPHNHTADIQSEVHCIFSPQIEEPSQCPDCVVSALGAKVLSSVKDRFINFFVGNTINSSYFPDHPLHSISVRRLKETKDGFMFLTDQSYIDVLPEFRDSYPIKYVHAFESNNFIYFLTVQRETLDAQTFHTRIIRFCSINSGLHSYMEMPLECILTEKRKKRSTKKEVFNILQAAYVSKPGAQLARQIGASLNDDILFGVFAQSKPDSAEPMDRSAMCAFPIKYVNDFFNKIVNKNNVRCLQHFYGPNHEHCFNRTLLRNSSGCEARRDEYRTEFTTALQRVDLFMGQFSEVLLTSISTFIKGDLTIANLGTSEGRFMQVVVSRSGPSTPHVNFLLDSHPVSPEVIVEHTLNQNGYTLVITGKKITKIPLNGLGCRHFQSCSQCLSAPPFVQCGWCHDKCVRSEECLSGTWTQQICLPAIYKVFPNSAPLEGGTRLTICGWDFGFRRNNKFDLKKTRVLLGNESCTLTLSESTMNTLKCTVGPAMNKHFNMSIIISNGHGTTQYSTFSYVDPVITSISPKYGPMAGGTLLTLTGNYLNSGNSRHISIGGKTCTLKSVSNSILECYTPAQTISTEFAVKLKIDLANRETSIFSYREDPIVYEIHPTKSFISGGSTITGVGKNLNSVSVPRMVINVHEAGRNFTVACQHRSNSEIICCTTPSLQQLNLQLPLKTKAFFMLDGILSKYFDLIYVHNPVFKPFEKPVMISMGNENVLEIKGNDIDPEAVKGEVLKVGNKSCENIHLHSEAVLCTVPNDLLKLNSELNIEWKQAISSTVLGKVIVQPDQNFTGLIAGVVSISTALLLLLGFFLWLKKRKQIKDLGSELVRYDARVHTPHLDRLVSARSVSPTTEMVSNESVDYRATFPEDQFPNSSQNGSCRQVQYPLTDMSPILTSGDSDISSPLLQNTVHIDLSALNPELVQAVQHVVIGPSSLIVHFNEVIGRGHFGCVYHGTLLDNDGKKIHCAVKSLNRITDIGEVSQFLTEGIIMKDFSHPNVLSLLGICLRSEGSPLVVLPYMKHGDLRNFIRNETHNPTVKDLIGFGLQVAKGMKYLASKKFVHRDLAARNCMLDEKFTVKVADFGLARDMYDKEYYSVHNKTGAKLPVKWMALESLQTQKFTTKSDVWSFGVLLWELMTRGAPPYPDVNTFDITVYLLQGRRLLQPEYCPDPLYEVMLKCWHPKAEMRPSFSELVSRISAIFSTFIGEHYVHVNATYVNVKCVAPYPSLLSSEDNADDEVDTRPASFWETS

[27] = target: Tyrosine-protein kinase Lck (Homo sapiens, UniProt P06239); assay: Inhibition of Lck
Chain of Tyrosine-protein kinase Lck (P06239 whole entry): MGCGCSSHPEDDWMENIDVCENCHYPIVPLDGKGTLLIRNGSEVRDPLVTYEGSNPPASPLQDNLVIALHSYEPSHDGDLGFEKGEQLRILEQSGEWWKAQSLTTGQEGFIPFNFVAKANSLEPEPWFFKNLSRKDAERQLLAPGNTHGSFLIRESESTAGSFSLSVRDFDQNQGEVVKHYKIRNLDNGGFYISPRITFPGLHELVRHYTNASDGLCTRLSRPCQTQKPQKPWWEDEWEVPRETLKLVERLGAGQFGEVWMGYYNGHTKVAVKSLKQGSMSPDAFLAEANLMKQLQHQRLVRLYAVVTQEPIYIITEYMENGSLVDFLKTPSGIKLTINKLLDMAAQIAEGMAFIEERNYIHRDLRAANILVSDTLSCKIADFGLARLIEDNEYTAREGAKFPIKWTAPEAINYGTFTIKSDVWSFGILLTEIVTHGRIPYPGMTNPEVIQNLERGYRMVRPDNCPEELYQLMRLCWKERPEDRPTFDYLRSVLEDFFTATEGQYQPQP

Aurora kinase A = target: T1, Aurora kinase A (Homo sapiens, UniProt O14965); assay: Inhibition of Aurora A
T1 sequence (O14965 whole entry): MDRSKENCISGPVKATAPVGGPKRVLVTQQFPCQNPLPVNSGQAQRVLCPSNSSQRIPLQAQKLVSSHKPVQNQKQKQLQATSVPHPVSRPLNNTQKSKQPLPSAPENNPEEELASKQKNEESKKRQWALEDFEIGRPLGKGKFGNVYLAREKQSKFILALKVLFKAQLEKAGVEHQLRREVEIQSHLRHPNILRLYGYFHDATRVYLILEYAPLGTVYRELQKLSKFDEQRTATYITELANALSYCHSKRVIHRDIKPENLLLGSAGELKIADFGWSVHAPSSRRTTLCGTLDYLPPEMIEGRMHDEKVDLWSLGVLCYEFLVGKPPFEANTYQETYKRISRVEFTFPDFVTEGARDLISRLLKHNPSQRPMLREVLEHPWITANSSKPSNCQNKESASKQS

Aurora kinase B = Aurora kinase B (Homo sapiens, UniProt Q96GD4); assay: Inhibition of Aurora B
Chain of Aurora kinase B (Q96GD4 whole entry): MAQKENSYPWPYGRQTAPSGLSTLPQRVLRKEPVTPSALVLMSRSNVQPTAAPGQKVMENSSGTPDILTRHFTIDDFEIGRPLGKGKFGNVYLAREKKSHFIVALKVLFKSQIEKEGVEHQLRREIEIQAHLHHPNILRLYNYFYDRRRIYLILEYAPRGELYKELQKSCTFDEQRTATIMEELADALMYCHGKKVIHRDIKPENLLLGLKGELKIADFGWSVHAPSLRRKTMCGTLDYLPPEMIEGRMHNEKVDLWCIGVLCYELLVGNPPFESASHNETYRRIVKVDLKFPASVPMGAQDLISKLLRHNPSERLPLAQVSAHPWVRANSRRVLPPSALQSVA

HUVEC [28] = assay: Inhibition of VEGF-induced proliferation of HUVEC; type: functional, cell-based; details: Homo sapiens
HUVEC [29] = assay: Inhibition of bFGF-induced proliferation of HUVEC; type: functional, cell-based; details: Homo sapiens
How it was run: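 HUVEC seeded at 3000/well in DMEM with 10% FBS, 22 h; 2 h preincubation with serial compound dilutions, then 50 ng/mL VEGF or 20 ng/mL bFGF for 72 h at 37 °C. Freeze–thaw, CyQuant DNA dye read-out; IC50 by four-parameter logistic fit, averaged over ≥2 experiments.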

[30] = target: Vascular endothelial growth factor receptor 2 (Homo sapiens, UniProt P35968)

In the case of `COCCNC(=O)c1cccc2cc(Oc3ccnc4cc(OC)c(OC)cc34)ccc12`, the Selectivity ratio (HUVEC [1]) is reported as >100, the microsomal CLint at 1 µM [2] is reported as 48 µL/min/mg and the microsomal CLint at 1 µM [3] is reported as 32 µL/min/mg. For the same compound, the clearance [4] was 0.532 L/h/kg, the Stability (Liver microsomes [5]) was 125 pmol/mg/h and the Stability (Liver microsomes [6]) was 1.6 pmol/mg/h. The Vd [7] was 1.13 L/kg, the half-life [8] was 1.6 h and the AUC(0-inf) [9] was 3.77 µg·h/mL. It also gave a Cmax [10] of 0.543 µg/mL, a Tmax [11] of 2 h and a bioavailability [12] of 99%. The solubility [13] was > 0.2 mg/mL, the IC50 [14] was 0.073 µM and the Activity [15] was “Active”. For the same compound, the Activity [16] was “Active”, the Activity [17] was “Active” and the Activity [18] was “Active”. The IC50 [19] was 0.275 µM, the Cp (Mus musculus) was 0.2 µM and the ED50 (Rattus norvegicus) was 0.04 mg/kg. The AUC [20] was 520 nM·h, the Cmax [21] was 0.04 µM and the Stability (Liver microsomes [22]) was 321 pmol/mg/h. For the same compound, the Stability (Liver microsomes [23]) was 125 pmol/mg/h, the Stability (Liver microsomes [24]) was 1.6 pmol/mg/h and the Stability (Liver microsomes [25]) was 353 pmol/mg/h. The IC50 (Angiopoietin-1 receptor) was 25 µM, the IC50 [26] was 20 µM and the IC50 [27] was 1.2 µM. For the same compound, the IC50 (Aurora kinase A) was 7.2 µM, the IC50 (Aurora kinase B) was 0.13 µM and the IC50 (HUVEC [28]) was 0.00064 µM. For the same compound, the IC50 (HUVEC [29]) was 1.14 µM and the IC50 [30] was 0.012 µM.
